ChEMBL document CHEMBL4622923, “Discovery of 4-Phenylpiperidine-2-Carboxamide Analogues as Serotonin 5-HT2C Receptor-Positive Allosteric Modulators with Enhanced Drug-like Properties” (J Med Chem, 2020)
pKi: −log10 of the molar value.

Assays:
[1] = target: 5-hydroxytryptamine receptor 1A (Homo sapiens) (UniProt P08908); test: Displacement of [3H]-8-OH-DPAT from human 5HT1A stably expressed in CHO cell membranes at 10 uM incubated for 90 mins under dark condition by scintillation counting analysis relative to control
Chain of 5-hydroxytryptamine receptor 1A (Homo sapiens) (P08908 whole entry): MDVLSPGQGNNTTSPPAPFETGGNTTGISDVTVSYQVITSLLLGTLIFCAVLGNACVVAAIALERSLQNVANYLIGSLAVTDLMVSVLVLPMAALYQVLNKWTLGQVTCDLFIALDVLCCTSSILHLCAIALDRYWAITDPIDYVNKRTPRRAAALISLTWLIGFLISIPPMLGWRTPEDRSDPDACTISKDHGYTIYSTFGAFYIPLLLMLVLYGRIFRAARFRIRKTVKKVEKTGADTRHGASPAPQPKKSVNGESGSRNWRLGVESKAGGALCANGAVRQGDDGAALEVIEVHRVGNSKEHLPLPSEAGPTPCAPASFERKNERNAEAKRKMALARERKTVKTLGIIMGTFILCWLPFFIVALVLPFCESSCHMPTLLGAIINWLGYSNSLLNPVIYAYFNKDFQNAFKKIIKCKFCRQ

[2] = target: D(4) dopamine receptor (Homo sapiens) (UniProt P21917); test: Displacement of [3H]-N-methylspiperone from human dopamine D4 receptor stably expressed in HEK cell membranes at 10 uM incubated for 90 mins under dark condition by scintillation counting analysis relative to control
Chain of D(4) dopamine receptor (Homo sapiens) (P21917 whole entry): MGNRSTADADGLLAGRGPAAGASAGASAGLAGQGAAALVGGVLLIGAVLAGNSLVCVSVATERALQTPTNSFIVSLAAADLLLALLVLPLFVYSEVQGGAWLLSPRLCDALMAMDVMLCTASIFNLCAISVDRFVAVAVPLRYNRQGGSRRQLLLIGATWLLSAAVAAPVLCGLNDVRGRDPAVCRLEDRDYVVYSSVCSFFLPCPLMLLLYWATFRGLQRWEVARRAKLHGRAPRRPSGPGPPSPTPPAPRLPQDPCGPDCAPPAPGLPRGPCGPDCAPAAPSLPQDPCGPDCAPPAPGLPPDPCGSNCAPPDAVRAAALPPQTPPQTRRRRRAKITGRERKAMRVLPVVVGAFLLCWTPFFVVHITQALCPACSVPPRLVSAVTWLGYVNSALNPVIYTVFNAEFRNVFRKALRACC

[3] = target: T1, 5-hydroxytryptamine receptor 2C (Homo sapiens, UniProt P28335); test: Agonist activity at human 5HT2CR expressed in CHO cells assessed as increase in intracellular calcium release at 1 nM incubated for 15 mins measured at 1 secs interval for 120 secs by calcium 4 dye based FLIPR assay relative to 5-HT; type: cell-based; conditions: 0.001 µM
T1 sequence (P28335 whole entry): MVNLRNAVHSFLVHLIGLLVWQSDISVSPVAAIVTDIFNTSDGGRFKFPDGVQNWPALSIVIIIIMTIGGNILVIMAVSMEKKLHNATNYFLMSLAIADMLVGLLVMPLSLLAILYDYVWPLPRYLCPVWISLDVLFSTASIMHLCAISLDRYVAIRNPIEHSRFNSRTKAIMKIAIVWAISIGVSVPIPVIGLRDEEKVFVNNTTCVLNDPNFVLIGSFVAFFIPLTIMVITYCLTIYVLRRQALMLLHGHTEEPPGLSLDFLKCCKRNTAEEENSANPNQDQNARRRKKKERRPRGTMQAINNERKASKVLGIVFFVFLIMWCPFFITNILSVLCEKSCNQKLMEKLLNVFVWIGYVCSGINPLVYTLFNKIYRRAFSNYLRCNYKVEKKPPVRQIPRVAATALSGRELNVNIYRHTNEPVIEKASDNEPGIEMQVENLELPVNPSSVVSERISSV
Procedure, shortened: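 h5-HT2CR (unedited INI isoform) stably expressed in CHO cells; cells plated ~24 h, serum-free medium 3 h, then Calcium 4 dye with 2.5 mM probenecid in Ca/Mg-free HBSS pH 7.4 for 60 min at 37°C plus 15 min at room temperature. Compound given alone, read for 15 min before 5-HT. Peak fluorescence is expressed relative to the 5-HT Emax. 4-6 biological replicates, each in triplicate.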

[4] = target: Sodium-dependent dopamine transporter (Homo sapiens) (UniProt Q01959); test: Displacement of [3H]-WIN35428 from human DAT expressed in HEK cell membranes at 10 uM incubated for 90 mins under dark condition by scintillation counting analysis relative to control
Chain of Sodium-dependent dopamine transporter (Homo sapiens) (Q01959 whole entry): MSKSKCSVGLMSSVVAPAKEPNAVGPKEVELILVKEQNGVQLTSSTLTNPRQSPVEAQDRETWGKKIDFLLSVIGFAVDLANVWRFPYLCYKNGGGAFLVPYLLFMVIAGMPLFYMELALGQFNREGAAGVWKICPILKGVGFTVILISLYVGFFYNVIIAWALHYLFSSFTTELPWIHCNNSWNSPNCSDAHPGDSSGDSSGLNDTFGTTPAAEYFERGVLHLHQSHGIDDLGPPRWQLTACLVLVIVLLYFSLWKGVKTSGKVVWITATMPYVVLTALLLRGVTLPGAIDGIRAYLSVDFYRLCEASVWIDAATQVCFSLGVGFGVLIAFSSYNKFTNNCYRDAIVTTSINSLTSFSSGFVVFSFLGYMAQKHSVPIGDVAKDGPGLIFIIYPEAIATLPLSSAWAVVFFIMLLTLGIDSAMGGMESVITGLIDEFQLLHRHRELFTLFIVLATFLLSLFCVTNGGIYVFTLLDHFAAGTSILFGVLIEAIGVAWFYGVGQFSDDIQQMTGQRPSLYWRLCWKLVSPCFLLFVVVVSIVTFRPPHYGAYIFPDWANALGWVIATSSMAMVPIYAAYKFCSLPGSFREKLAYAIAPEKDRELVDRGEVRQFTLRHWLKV

[5] = target: Mu-type opioid receptor (Homo sapiens) (UniProt P35372); test: Displacement of [3H]-DAMGO from human mu opioid receptor stably expressed in HEK cell membranes at 10 uM incubated for 90 mins under dark condition by scintillation counting analysis relative to control
Chain of Mu-type opioid receptor (Homo sapiens) (P35372 whole entry): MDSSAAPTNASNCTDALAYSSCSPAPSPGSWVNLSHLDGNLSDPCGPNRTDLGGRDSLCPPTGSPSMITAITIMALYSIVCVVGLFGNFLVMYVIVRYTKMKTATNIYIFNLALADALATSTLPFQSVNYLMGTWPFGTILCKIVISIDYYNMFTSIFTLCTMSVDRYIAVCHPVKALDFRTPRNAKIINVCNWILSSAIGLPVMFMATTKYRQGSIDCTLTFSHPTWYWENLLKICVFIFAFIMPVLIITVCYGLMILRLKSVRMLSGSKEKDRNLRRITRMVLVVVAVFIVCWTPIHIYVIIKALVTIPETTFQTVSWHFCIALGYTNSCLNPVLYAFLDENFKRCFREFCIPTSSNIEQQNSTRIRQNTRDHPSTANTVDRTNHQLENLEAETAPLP

[6] = Ratio of drug level in brain to plasma in Sprague-Dawley rat at 10 mg/kg, iv after 1 hr; type: ADME, organism-based
Procedure, shortened: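 Male Sprague-Dawley rats, n = 3/group, given 10 mg/kg iv in 10% DMSO:90% HP-β-CD. Brain and plasma collected at 0.25 and 1 h after dosing. Brain concentration (ng/g) divided by plasma concentration (ng/mL); mean ± SEM.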

[7] = target: D(1A) dopamine receptor (Homo sapiens) (UniProt P21728); test: Displacement of [3H]-SCH23390 from human dopamine D1 receptor transiently expressed in HEKT cell membranes at 10 uM incubated for 90 mins under dark condition by scintillation counting analysis relative to control
Chain of D(1A) dopamine receptor (Homo sapiens) (P21728 whole entry): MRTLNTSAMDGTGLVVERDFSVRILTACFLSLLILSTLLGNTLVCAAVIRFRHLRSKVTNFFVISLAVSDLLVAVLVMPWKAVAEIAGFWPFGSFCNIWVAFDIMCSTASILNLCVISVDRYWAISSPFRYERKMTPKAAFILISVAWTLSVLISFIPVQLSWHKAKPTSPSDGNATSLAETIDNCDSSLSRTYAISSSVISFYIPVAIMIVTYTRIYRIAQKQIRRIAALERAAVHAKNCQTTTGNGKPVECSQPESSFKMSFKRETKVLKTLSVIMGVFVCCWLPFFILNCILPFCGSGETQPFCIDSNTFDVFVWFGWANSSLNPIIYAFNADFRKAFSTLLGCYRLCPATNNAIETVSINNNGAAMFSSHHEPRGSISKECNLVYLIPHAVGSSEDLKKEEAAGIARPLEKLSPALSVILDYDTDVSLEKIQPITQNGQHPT

[8] = target: Sodium-dependent noradrenaline transporter (Homo sapiens, UniProt P23975); test: Displacement of [3H]-nisoxetine from human NET stably expressed in HEK cell membranes incubated for 90 mins under dark condition by scintillation counting analysis
Chain of Sodium-dependent noradrenaline transporter (P23975 whole entry): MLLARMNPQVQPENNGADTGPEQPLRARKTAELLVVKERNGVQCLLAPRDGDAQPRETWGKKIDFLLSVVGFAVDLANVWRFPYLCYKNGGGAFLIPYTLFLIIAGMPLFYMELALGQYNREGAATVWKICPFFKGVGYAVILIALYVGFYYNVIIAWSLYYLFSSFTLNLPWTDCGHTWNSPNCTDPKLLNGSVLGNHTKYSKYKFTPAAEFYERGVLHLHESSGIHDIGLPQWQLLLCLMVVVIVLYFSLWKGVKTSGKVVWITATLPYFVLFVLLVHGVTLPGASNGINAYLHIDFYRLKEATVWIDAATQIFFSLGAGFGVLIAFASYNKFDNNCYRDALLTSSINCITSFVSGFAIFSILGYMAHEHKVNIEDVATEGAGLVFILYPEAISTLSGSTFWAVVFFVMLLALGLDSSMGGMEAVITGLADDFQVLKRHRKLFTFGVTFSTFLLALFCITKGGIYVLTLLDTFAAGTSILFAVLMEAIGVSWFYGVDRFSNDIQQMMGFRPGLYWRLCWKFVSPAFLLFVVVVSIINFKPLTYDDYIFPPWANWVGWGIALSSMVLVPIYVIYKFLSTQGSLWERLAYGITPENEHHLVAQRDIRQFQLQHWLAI
Procedure, shortened: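 Radioligand competition isotherms for human NET; IC50 from non-linear regression, converted to Ki via the Cheng-Prusoff equation; Ki averaged over repeated experiments.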

Rattus norvegicus = test: In vivo agonist activity at 5HT2CR in Sprague-Dawley rat assessed as increase in number of rat choosing drug associated lever at 0.5 to 5 mg/kg, ip treated 30 mins prior to test by drug discrimination test; type: organism-based; conditions: 0.5 h
Procedure, shortened: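 Male Sprague-Dawley rats (n = 13), water-restricted, trained to discriminate WAY163909 (0.75 mg/kg ip, 15 min pretreatment) from saline in a two-lever FR20 water-reinforced task. Test compound given ip at 0.5, 1.0, 2.0 and 5.0 mg/kg, 30 min before a 15 min test. Read-out is the percentage of rats selecting the WAY163909 lever; response rate is also recorded.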

[9] = target: Alpha-2B adrenergic receptor (Homo sapiens) (UniProt P18089); test: Displacement of [3H]-rauwolscine from human adrenergic alpha2B receptor transiently expressed in HEKT cell membranes at 10 uM incubated for 90 mins under dark condition by scintillation counting analysis relative to control
Chain of Alpha-2B adrenergic receptor (Homo sapiens) (P18089 whole entry): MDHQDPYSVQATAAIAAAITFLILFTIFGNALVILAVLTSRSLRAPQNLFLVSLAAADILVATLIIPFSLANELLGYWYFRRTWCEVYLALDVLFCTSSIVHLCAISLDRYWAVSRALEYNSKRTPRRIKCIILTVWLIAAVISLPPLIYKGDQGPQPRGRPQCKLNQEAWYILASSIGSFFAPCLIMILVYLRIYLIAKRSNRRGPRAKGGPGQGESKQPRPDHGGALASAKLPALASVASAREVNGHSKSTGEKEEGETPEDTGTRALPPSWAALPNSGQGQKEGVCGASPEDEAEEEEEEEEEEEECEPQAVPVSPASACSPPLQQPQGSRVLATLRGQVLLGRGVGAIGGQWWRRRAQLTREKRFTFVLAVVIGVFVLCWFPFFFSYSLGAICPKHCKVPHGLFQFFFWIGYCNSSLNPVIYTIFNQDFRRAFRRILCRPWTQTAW

[10] = Kinetic solubility of the compound in PBS at pH 7.4 measured after 2 hrs; type: physicochemical; conditions: buffer, pH 7.4, 2 h

## O=C(NC[C@H](O)CO)[C@@H]1C[C@H](c2ccccc2)CCN1 (mixture of isomers)
[1]
  inhibition: 28.4%
[2]
  inhibition: -9.3%
[3]
  Activity: Not Active
[4]
  inhibition: 40.8%
[5]
  inhibition: 23.3%
[6]
  BPR: 0.11
[7]
  inhibition: 9.7%
[8]
  pKi: 5.60
Rattus norvegicus
  Activity: Non-Toxic
[9]
  inhibition: 14.5%
[10]
  Kinetic_solubility: > 100 µM
